Laboratory results as given in ChEMBL document CHEMBL1157912, “Impact of nature and length of linker incorporated in agonists on toll-like receptor 9-mediated immune responses” (J Med Chem, 2010).

How the values were obtained:
[1] = molecular target: T1, Toll-like receptor 9 (Homo sapiens) (UniProt Q9NR96); assay: Induction of TLR9-mediated immune stimulation in human PBMC assessed as RANTES production at 10 ug/ml after 24 hrs by luminex multiplex assay (RVb = 0.05 +/- 0.04 ng/ml)
T1 sequence (whole entry): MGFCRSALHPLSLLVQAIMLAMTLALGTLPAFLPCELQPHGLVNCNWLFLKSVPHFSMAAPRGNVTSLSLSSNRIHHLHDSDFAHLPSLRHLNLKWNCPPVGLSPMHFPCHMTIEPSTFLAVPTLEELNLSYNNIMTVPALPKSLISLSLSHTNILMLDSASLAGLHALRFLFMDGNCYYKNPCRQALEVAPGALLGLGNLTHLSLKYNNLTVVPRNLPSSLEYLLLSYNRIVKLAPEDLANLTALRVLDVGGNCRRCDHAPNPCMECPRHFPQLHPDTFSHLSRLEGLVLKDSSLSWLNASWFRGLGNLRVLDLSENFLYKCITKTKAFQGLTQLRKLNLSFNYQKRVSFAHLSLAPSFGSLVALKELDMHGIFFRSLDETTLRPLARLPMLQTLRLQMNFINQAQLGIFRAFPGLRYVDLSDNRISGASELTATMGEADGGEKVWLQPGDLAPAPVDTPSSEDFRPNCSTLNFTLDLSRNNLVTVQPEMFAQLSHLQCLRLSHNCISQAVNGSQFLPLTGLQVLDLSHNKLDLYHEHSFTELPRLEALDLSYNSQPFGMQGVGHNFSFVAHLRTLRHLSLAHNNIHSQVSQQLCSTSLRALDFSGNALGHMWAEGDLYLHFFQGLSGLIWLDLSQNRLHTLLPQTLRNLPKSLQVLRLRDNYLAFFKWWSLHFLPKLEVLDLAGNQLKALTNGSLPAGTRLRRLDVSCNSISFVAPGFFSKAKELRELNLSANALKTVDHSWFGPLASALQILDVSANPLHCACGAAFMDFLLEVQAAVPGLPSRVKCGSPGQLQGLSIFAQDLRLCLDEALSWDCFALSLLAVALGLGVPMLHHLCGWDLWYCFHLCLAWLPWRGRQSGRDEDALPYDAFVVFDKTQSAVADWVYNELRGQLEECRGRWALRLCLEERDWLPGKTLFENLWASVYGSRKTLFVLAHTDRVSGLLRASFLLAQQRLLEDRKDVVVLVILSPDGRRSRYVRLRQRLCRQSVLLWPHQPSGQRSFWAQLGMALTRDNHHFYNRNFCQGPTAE

[2] = molecular target: T1, Toll-like receptor 9 (Homo sapiens); assay: Induction of TLR9-mediated immune stimulation in human PBMC assessed as MCP1 production at 2 ug/ml after 24 hrs by luminex multiplex assay (RVb = 0.08 +/- 0.02 ng/ml)
[3] = molecular target: T1, Toll-like receptor 9 (Homo sapiens); assay: Induction of TLR9-mediated immune stimulation in human PBMC assessed as RANTES production at 2 ug/ml after 24 hrs by luminex multiplex assay (RVb = 0.05 +/- 0.04 ng/ml)
[4] = molecular target: T1, Toll-like receptor 9 (Homo sapiens); assay: Induction of TLR9-mediated immune stimulation in human PBMC assessed as IL1Ralpha production at 2 ug/ml after 24 hrs by luminex multiplex assay (RVb = 0.12 +/- 0.03 ng/ml)
[5] = molecular target: T1, Toll-like receptor 9 (Homo sapiens); assay: Induction of TLR9-mediated immune stimulation in human PBMC assessed as IL1Ralpha production at 10 ug/ml after 24 hrs by luminex multiplex assay (RVb = 0.12 +/- 0.03 ng/ml)
[6] = molecular target: T1, Toll-like receptor 9 (Homo sapiens); assay: Induction of TLR9-mediated immune stimulation in human PBMC assessed as IL2R production at 10 ug/ml after 24 hrs by luminex multiplex assay (RVb = 0.02 +/- 0.01 ng/ml)
[7] = molecular target: T1, Toll-like receptor 9 (Homo sapiens); assay: Induction of TLR9-mediated immune stimulation in human PBMC assessed as IL12 production at 2 ug/ml after 24 hrs by luminex multiplex assay (RVb = 0.00 ng/ml)
[8] = molecular target: T2, Toll-like receptor 9 (Mus musculus) (UniProt Q9EQU3); assay: Activation of mouse TLR9 expressed in HEK293 cells assessed as induction of NF-kappaB activity after 18 hrs by SEAP assay; format: cell-based
T2 sequence (whole entry): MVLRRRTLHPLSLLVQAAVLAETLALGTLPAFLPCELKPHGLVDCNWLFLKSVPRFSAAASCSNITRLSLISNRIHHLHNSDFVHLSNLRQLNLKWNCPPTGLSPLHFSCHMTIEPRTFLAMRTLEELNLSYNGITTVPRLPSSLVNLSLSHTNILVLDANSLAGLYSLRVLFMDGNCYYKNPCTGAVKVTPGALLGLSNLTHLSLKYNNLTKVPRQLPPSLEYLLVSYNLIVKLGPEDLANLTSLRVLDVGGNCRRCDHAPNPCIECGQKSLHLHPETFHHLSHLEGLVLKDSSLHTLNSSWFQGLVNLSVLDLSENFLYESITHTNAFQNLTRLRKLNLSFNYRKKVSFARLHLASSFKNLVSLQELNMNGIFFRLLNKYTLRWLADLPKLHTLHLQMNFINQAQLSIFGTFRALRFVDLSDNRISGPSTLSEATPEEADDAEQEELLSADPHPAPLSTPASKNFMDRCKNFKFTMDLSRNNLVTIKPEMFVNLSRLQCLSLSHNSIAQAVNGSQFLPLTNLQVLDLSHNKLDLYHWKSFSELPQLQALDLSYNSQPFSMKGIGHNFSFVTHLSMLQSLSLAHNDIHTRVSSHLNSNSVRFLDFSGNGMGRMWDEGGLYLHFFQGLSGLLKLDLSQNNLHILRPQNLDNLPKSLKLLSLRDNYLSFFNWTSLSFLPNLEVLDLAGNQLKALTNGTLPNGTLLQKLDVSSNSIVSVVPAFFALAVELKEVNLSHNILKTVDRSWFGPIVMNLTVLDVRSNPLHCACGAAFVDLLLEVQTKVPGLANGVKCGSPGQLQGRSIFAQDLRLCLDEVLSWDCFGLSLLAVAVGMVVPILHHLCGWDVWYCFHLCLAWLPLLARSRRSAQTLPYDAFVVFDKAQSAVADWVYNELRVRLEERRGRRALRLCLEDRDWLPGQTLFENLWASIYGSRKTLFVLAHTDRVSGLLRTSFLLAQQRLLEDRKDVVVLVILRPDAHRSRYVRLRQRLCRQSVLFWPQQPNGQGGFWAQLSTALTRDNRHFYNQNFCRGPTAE
Summary of the method: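 HEK293 cells stably expressing mouse TLR9 were grown in DMEM with 10% heat-inactivated FBS. At 80% confluence they were transiently transfected with a SEAP reporter plasmid (100 ng/well, lipofectamine) for 6 h. Medium was then replaced and agonists were added for 18 h. Supernatant SEAP was read with QuantiBlue substrate at 620-645 nm. Results are expressed as fold NF-κB activity over PBS control.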

[9] = molecular target: T1, Toll-like receptor 9 (Homo sapiens); assay: Induction of TLR9-mediated immune stimulation in human PBMC assessed as MIP1beta production at 2 ug/ml after 24 hrs by luminex multiplex assay (RVb = 0.03 +/- 0.02 ng/ml)
[10] = molecular target: T1, Toll-like receptor 9 (Homo sapiens); assay: Induction of TLR9-mediated immune stimulation in human PBMC assessed as IL2R production at 2 ug/ml after 24 hrs by luminex multiplex assay (RVb = 0.02 +/- 0.01 ng/ml)

Cc1cn([C@H]2C[C@H](OCC[C@H](O)COP(=O)(S)O[C@H]3C[C@H](n4cc(C)c(=O)[nH]c4=O)O[C@@H]3COP(=O)(S)O[C@H]3[C@@H](O)[C@H](n4ccc(N)nc4=O)O[C@@H]3COP(=O)(S)O[C@H]3C[C@H](n4cc(C)c(=O)[nH]c4=O)O[C@@H]3COP(=O)(S)O[C@H]3C[C@H](n4cc(C)c(=O)[nH]c4=O)O[C@@H]3COP(=O)(S)O[C@H]3C[C@H](n4ccc5c(=O)[nH]c(N)nc54)O[C@@H]3COP(=O)(S)O[C@H]3[C@@H](O)[C@H](n4ccc(N)nc4=O)O[C@@H]3COP(=O)(S)O[C@H]3C[C@H](n4cc(C)c(=O)[nH]c4=O)O[C@@H]3COP(=O)(S)O[C@H]3[C@@H](O)[C@H](n4cnc5c(=O)[nH]c(N)nc54)O[C@@H]3COP(=O)(S)O[C@H]3C[C@H](n4cc(C)c(=O)[nH]c4=O)O[C@@H]3COP(=O)(S)O[C@H]3[C@@H](O)[C@H](n4ccc(N)nc4=O)O[C@@H]3COP(=O)(S)O[C@H]3C[C@H](n4cc(C)c(=O)[nH]c4=O)O[C@@H]3CO)[C@@H](COP(=O)(S)O[C@H]3[C@@H](O)[C@H](n4ccc(N)nc4=O)O[C@@H]3COP(=O)(S)O[C@H]3C[C@H](n4cc(C)c(=O)[nH]c4=O)O[C@@H]3COP(=O)(S)O[C@H]3C[C@H](n4cc(C)c(=O)[nH]c4=O)O[C@@H]3COP(=O)(S)O[C@H]3C[C@H](n4ccc5c(=O)[nH]c(N)nc54)O[C@@H]3COP(=O)(S)O[C@H]3[C@@H](O)[C@H](n4ccc(N)nc4=O)O[C@@H]3COP(=O)(S)O[C@H]3C[C@H](n4cc(C)c(=O)[nH]c4=O)O[C@@H]3COP(=O)(S)O[C@H]3[C@@H](O)[C@H](n4cnc5c(=O)[nH]c(N)nc54)O[C@@H]3COP(=O)(S)O[C@H]3C[C@H](n4cc(C)c(=O)[nH]c4=O)O[C@@H]3COP(=O)(S)O[C@H]3[C@@H](O)[C@H](n4ccc(N)nc4=O)O[C@@H]3COP(=O)(S)O[C@H]3C[C@H](n4cc(C)c(=O)[nH]c4=O)O[C@@H]3CO)O2)c(=O)[nH]c1=O (stereo not given in full)
Activity [1]: 0.98 ng/mL | Activity [2]: 13.2 ng/mL | Activity [3]: 0.69 ng/mL | Activity [4]: 16.4 ng/mL | Activity [5]: 29.6 ng/mL | Activity [6]: 0.12 ng/mL | Activity [7]: 0.16 ng/mL | Activity [8]: Dose-dependent effect | Activity [9]: 0.81 ng/mL | Activity [10]: 0.09 ng/mL

Cc1cn([C@H]2C[C@H](OCCOCCOCCOCCOP(=O)(S)O[C@H]3C[C@H](n4cc(C)c(=O)[nH]c4=O)O[C@@H]3COP(=O)(S)O[C@H]3[C@@H](O)[C@H](n4ccc(N)nc4=O)O[C@@H]3COP(=O)(S)O[C@H]3C[C@H](n4cc(C)c(=O)[nH]c4=O)O[C@@H]3COP(=O)(S)O[C@H]3C[C@H](n4cc(C)c(=O)[nH]c4=O)O[C@@H]3COP(=O)(S)O[C@H]3C[C@H](n4ccc5c(=O)[nH]c(N)nc54)O[C@@H]3COP(=O)(S)O[C@H]3[C@@H](O)[C@H](n4ccc(N)nc4=O)O[C@@H]3COP(=O)(S)O[C@H]3C[C@H](n4cc(C)c(=O)[nH]c4=O)O[C@@H]3COP(=O)(S)O[C@H]3[C@@H](O)[C@H](n4cnc5c(=O)[nH]c(N)nc54)O[C@@H]3COP(=O)(S)O[C@H]3C[C@H](n4cc(C)c(=O)[nH]c4=O)O[C@@H]3COP(=O)(S)O[C@H]3[C@@H](O)[C@H](n4ccc(N)nc4=O)O[C@@H]3COP(=O)(S)O[C@H]3C[C@H](n4cc(C)c(=O)[nH]c4=O)O[C@@H]3CO)[C@@H](COP(=O)(S)O[C@H]3[C@@H](O)[C@H](n4ccc(N)nc4=O)O[C@@H]3COP(=O)(S)O[C@H]3C[C@H](n4cc(C)c(=O)[nH]c4=O)O[C@@H]3COP(=O)(S)O[C@H]3C[C@H](n4cc(C)c(=O)[nH]c4=O)O[C@@H]3COP(=O)(S)O[C@H]3C[C@H](n4ccc5c(=O)[nH]c(N)nc54)O[C@@H]3COP(=O)(S)O[C@H]3[C@@H](O)[C@H](n4ccc(N)nc4=O)O[C@@H]3COP(=O)(S)O[C@H]3C[C@H](n4cc(C)c(=O)[nH]c4=O)O[C@@H]3COP(=O)(S)O[C@H]3[C@@H](O)[C@H](n4cnc5c(=O)[nH]c(N)nc54)O[C@@H]3COP(=O)(S)O[C@H]3C[C@H](n4cc(C)c(=O)[nH]c4=O)O[C@@H]3COP(=O)(S)O[C@H]3[C@@H](O)[C@H](n4ccc(N)nc4=O)O[C@@H]3COP(=O)(S)O[C@H]3C[C@H](n4cc(C)c(=O)[nH]c4=O)O[C@@H]3CO)O2)c(=O)[nH]c1=O (stereo not given in full)
Activity [1]: 1.09 ng/mL | Activity [2]: 0.22 ng/mL | Activity [3]: 0.7 ng/mL | Activity [4]: 9.05 ng/mL | Activity [5]: 69.9 ng/mL | Activity [6]: 0.17 ng/mL | Activity [7]: 0.11 ng/mL | Activity [8]: Dose-dependent effect | Activity [9]: 0.08 ng/mL | Activity [10]: 0.04 ng/mL
